Experimental data as given in ChEMBL document CHEMBL1121519, “Basic antiinflammatory compounds. N,N',N''-Trisubstituted guanidines” (J Med Chem, 1980).

Experiments:
[1] = Lethal dose in mice(peroral administration); format: toxicity, organism-based; settings: mouse, in vivo, po
How it was run: (§1)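 Median lethal dose found after oral dosing of mice, four mice per dose level, and calculated by the Litchfield–Wilcoxon method.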

[2] = Lethal dose in mice determined by Litchfield and Wilcoxon methods after peroral administration.; format: toxicity, organism-based; settings: mouse, in vivo, po; how it was run: as §1
[3] = Inhibitory concentration against PG synthetase; format: functional
[4] = molecular target: Cyclooxygenase (Bos taurus) (UniProt O62664+O62698); assay: Inhibition of prostaglandin synthetase in bovine seminal vesicle microsomes using Beckman liquid scintillation counter at 10 e-5 M; settings: Microsome
Rattus norvegicus [5] = assay: Effective dose against carrageenan edema(peroral administration); format: functional; settings: po
How it was run: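 Sprague-Dawley rats fasted 18 h, dosed orally in 0.5% carboxymethylcellulose suspension 1 h before 0.1 mL of 1% carrageenan into right hind paw plantar tissue. Paw swelling in treated versus control rats measured 3 h post-carrageenan by mercury-displacement plethysmometry; ED50 given in mg/kg po.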

Rattus norvegicus [6] = assay: Effective dose against gastroulcerogenic activity (peroral administration); format: functional; settings: po
How it was run: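 Groups of six Sprague-Dawley rats given oral doses once daily for 3 days; inner stomach surface examined for lesions 24 h after last dose. ED50 is the dose giving macroscopically visible lesions in 50% of rats.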

Rattus norvegicus [7] = assay: Effective dose against nystatin edema(peroral administration); format: functional; settings: po
Rattus norvegicus [8] = assay: Effective dose against analgesic activity (peroral administration); format: functional; settings: po
[9] = Toxic score (3) was measured as lethal dose in orally administered mice; format: toxicity, organism-based; settings: mouse, in vivo, po
How it was run: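 Score derived from mouse oral LD50 (Litchfield–Wilcoxon, four mice per dose), in mg/kg: >1000 = 3; 500-1000 = 2; <500 = 1.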

[10] = Lethal dose in rats(peroral administration); format: toxicity, organism-based; settings: rat, in vivo, po
Rattus norvegicus [11] = assay: Minimum effective dose against adjuvant arthritis on administration); format: functional; settings: read-out: MED
How it was run: (§2)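 Female Lewis rats given adjuvant arthritis by plantar M. butyricum in mineral oil. Oral daily dosing either from adjuvant day to day 28 (continuous), day 16 to day 28 (therapeutic), or day 5 pre- to day 5 postadjuvant (prophylactic). MED: lowest dose producing significant (p < 0.05) inhibition of noninjected paw swelling on day 28, by plethysmometry.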

Rattus norvegicus [12] = assay: Minimum effective dose against adjuvant arthritis on prophylactic dosing (peroral administration); format: functional; settings: po, read-out: MED; how it was run: as §2
Rattus norvegicus [13] = assay: Minimum effective dose against adjuvant arthritis on therapeutic dosing (peroral administration); format: functional; settings: po, read-out: MED; how it was run: as §2
Rattus norvegicus [14] = species on record: Rattus norvegicus; assay: Minimum effective dose is the lowest dose preventing any futher increase in body temperature; format: functional; settings: read-out: MED
How it was run: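 Antipyretic test, oral dosing; MED defined as the lowest dose preventing any further increase of body temperature.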

Rattus norvegicus [15] = species on record: Rattus norvegicus; assay: Tested for inhibition in the rat paw injected with carrageenan.; format: functional; set-up: concentration or dose not given beside the values
Rattus norvegicus [16] = species on record: Rattus norvegicus; assay: Tested for inhibition in the rat paw not injected with […].; format: functional; set-up: concentration or dose not given beside the values
How it was run: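 Adjuvant-induced arthritis, female Lewis rats, six per group: M. butyricum in mineral oil (3 mg/mL, 0.1 mL) injected into right hind paw plantar tissue. Daily oral dosing from adjuvant day to day 28, 10 or 5 (mg/kg)/day according to mouse oral LD50 (≥1000 or <1000 mg/kg). Injected and noninjected paw swelling read by mercury-displacement plethysmometry on day 28.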

Rattus norvegicus [17] = assay: Percent inhibition of carrageenan paw edema in rat, administered orally at a dose of one tenth of oral lethal dose in mice; format: functional
How it was run: (§3)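 1 h later, 0.1 mL of 1% carrageenan was injected into the right hind-paw plantar tissue. Paw swelling was measured by mercury-displacement plethysmometry 3 h after carrageenan, compared with controls.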

Rattus norvegicus [18] = assay: Total score is the sum of scores obtained in the adjuvant arthritis, acute toxicity, carrageenan edema, and prostaglandin synthetase assay; format: functional
Rattus norvegicus [19] = species on record: Rattus norvegicus; assay: Average percent inhibition (arthritis score=3) of the swelling of both injected and non injected paw was measured; format: functional
How it was run: (§4)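 Adjuvant arthritis in inbred female Lewis rats, groups of six, acclimatized 2 weeks. Arthritis induced by injecting 0.1 mL M. butyricum in mineral oil (3 mg/mL) into right hind paw plantar tissue. Oral dosing daily from adjuvant day to day 28: 10 (mg/kg)/day if mouse oral LD50 ≥1000 mg/kg, else 5 (mg/kg)/day. Swelling of injected and noninjected paws measured day 28 by mercury-displacement plethysmometry; mean percent inhibition scored 0–3.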

[20] = Tested for percent inhibition of carrageenan paw edema in rat, administered orally at a dose of one tenth of lethal dose; format: organism-based; settings: in vivo, po; how it was run: as §3
Rattus norvegicus [21] = species on record: Rattus norvegicus; assay: Tested for enhancement in the rat paw injected with carrageenan.; format: functional
Rattus norvegicus [22] = species on record: Rattus norvegicus; assay: Tested for enhancement in the rat paw not injected with carrageenan.; format: functional
Rattus norvegicus [23] = species on record: Rattus norvegicus; assay: Average percent inhibition of the swelling of both injected and non injected paw was measured; format: functional; how it was run: as §4
Rattus norvegicus [24] = species on record: Rattus norvegicus; assay: Average percent inhibition (arthritis score=2) of the swelling of both injected and non injected paw was measured;values ranges from: […]-[…]; format: functional
Rattus norvegicus [25] = species on record: Rattus norvegicus; assay: Average percent inhibition (arthritis score)of the swelling of both injected and non injected paw was measured; […]; format: functional
Rattus norvegicus [26] = species on record: Rattus norvegicus; assay: Average percent inhibition (arthritis score) of the swelling of both injected and non injected paw was measured; […]; format: functional

For Cc1cc(/N=C(\Nc2nccs2)NC2CCCCC2)c2ccccc2n1 [TIMEGADINE], the LD50 [1] was greater than 1000 mg/kg, the LD50 [2] was greater than 1000 mg/kg and the IC50 [3] was 2.5 µM. The inhibition [4] was 100%, the ED50 (Rattus norvegicus [5]) was 29.6 mg/kg and the ED50 (Rattus norvegicus [6]) was 170 mg/kg. For the same compound, the ED50 (Rattus norvegicus [7]) was 26.5 mg/kg, the ED50 (Rattus norvegicus [8]) was 68.5 mg/kg and the LD50 [9] was greater than 1000 mg/kg. It also gave an LD50 [10] of 1220 mg/kg, a minimal effective dose (Rattus norvegicus [11]) of 3 mg/kg and a minimal effective dose (Rattus norvegicus [12]) of 10 mg/kg. The minimal effective dose (Rattus norvegicus [13]) was 10 mg/kg, the minimal effective dose (Rattus norvegicus [14]) was 12.4 mg/kg and the Inhibition (Rattus norvegicus [15]) was 53%. For the same compound, the Inhibition (Rattus norvegicus [16]) was 63%, the Inhibition (Rattus norvegicus [17]) was 68% and the Total score (Rattus norvegicus [18]) was 12. For the same compound, the Inhibition (Rattus norvegicus [19]) was “>=50%”.

Work on CCCCCC/N=C(\Nc1nccs1)Nc1cc(C)nc2ccccc12 yielded an inhibition [4] of -23.8% and an LD50 [20] of 8 mg/kg.

Compound Cc1csc(/N=C(\Nc2cc(C)nc3ccccc23)NC2CCCCC2)n1 has an LD50 [2] greater than 1000 mg/kg, an inhibition [4] of 89.3% and an LD50 [9] greater than 1000 mg/kg. It also gave an Inhibition (Rattus norvegicus [17]) of 38%, a Total score (Rattus norvegicus [18]) of 7 and an Enhancement (Rattus norvegicus [21]) of 15%. The Enhancement (Rattus norvegicus [22]) was 23% and the Inhibition (Rattus norvegicus [23]) was less than 10%.

Cc1cc(N/C(=N\C2CC2)Nc2nccs2)c2ccccc2n1 showed an LD50 [2] of 600 mg/kg, an inhibition [4] of 15.8% and an Inhibition (Rattus norvegicus [15]) of 53%. It also gave an Inhibition (Rattus norvegicus [16]) of 30%, an Inhibition (Rattus norvegicus [17]) of 65% and a Total score (Rattus norvegicus [18]) of 7. It also gave an Inhibition (Rattus norvegicus [24]) of 49%.

Compound Cc1cc(N/C(=N/C(C)(C)C)Nc2nnc(C)s2)c2ccccc2n1 has an LD50 [2] greater than 1000 mg/kg, an inhibition [4] of 33% and an LD50 [9] greater than 1000 mg/kg. It also gave an Inhibition (Rattus norvegicus [15]) of 45%, an Inhibition (Rattus norvegicus [16]) of 51% and an Inhibition (Rattus norvegicus [17]) of 85%. The Total score (Rattus norvegicus [18]) was 9 and the Inhibition (Rattus norvegicus [25]) was 49%.

Work on Cc1cc(/N=C(\Nc2cc(C)nc3ccccc23)NC2CCCCC2)sn1 yielded an LD50 [2] greater than 1000 mg/kg, an inhibition [4] of 83.2% and an LD50 [9] greater than 1000 mg/kg. The Inhibition (Rattus norvegicus [15]) was 1%, the Inhibition (Rattus norvegicus [16]) was 21% and the Inhibition (Rattus norvegicus [17]) was 48%. It also gave a Total score (Rattus norvegicus [18]) of 9 and an Inhibition (Rattus norvegicus [26]) of 29%.
